From ChEMBL document CHEMBL4665864, “Indole acrylonitriles as potential anti-hyperglycemic agents: Synthesis, α-glucosidase inhibitory activity and molecular docking studies” (Bioorg Med Chem, 2020)

Experiment: Inhibition of Saccharomyces cerevisiae alpha-glucosidase using p-nitrophenyl-alpha-D-glucopyranoside as substrate preincubated with enzyme for 5 mins followed by substrate addition and measured after 30 mins by microplate reader analysis
Settings: not given; call rule not given here
How it was run: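 Yeast enzyme solution 2.5 U mL-1 and p-NPG made up in 0.07 M phosphate buffer, pH 6.8. Enzyme, buffer and test compound preincubated 5 min at 37 °C, then 10 mM p-NPG stock added and incubated 30 min at 37 °C. Reaction stopped with 0.2 M Na2CO3, p-nitrophenol read at 405 nm. Percent inhibition taken against buffer-only control; IC50 from dose-response curves of compounds giving ≥50% inhibition.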

| Compound | IC50 |
| --- | --- |
| N#C/C(=C\c1ccc2ccccc2c1)C(=O)c1c[nH]c2ccccc12 | Not Active |
| N#C/C(=C\c1ccc(Cl)cc1)C(=O)c1c[nH]c2ccccc12 | Not Active |
| N#C/C(=C\c1cccc([N+](=O)[O-])c1)C(=O)c1c[nH]c2ccccc12 | Not Active |
| N#C/C(=C\c1cccc(OCc2ccccc2)c1)C(=O)c1c[nH]c2ccccc12 | Not Active |
| COc1ccc(/C=C(\C#N)C(=O)c2c[nH]c3ccccc23)c(F)c1 | Not Active |
| N#C/C(=C\c1cccnc1)C(=O)c1c[nH]c2ccccc12 | Not Active |
| CN(C)c1ccc(/C=C(\C#N)C(=O)c2c[nH]c3ccccc23)cc1 | Not Active |
| N#C/C(=C\c1ccc(-c2ccccc2)cc1)C(=O)c1c[nH]c2ccccc12 | Not Active |
| Cc1ccccc1/C=C(\C#N)C(=O)c1c[nH]c2ccccc12 | Not Active |
| N#C/C(=C\c1ccncc1)C(=O)c1c[nH]c2ccccc12 | Not Active |
| N#C/C(=C\c1c(Cl)cccc1Cl)C(=O)c1c[nH]c2ccccc12 | Not Active |
| N#C/C(=C\c1cc(Cl)cc(Cl)c1O)C(=O)c1c[nH]c2ccccc12 | Not Active |
| N#C/C(=C\c1ccc(OCc2ccccc2)cc1)C(=O)c1c[nH]c2ccccc12 | Not Active |
| N#C/C(=C\c1ccco1)C(=O)c1c[nH]c2ccccc12 | Not Active |

Same assay, conditions: read-out: IC50

| Compound | IC50 [nM] |
| --- | --- |
| N#C/C(=C\c1ccc([N+](=O)[O-])cc1)C(=O)c1c[nH]c2ccccc12 | 880 |
| COc1cc(/C=C(\C#N)C(=O)c2c[nH]c3ccccc23)cc(OC)c1Br | 530 |
| N#C/C(=C\c1cccc2ccccc12)C(=O)c1c[nH]c2ccccc12 | 600 |
| COc1ccc(/C=C(\C#N)C(=O)c2c[nH]c3ccccc23)cc1OCc1ccccc1 | 1020 |
| N#C/C(=C\c1ccc2ccc3cccc4ccc1c2c34)C(=O)c1c[nH]c2ccccc12 | 1360 |
| COc1cccc(/C=C(\C#N)C(=O)c2c[nH]c3ccccc23)c1Cl | 950 |
| N#C/C(=C\c1ccccc1OCc1ccccc1)C(=O)c1c[nH]c2ccccc12 | 1190 |
| C[C@H]1O[C@H](O[C@H]2[C@H](O)[C@@H](O)[C@@H](O[C@H]3[C@H](O)[C@@H](O)C(O)O[C@@H]3CO)O[C@@H]2CO)[C@H](O)[C@@H](O)[C@@H]1N[C@H]1C=C(CO)[C@@H](O)[C@H](O)[C@H]1O (some centres not stated) [ACARBOSE] | 2910 |
